The values below come from ChEMBL document CHEMBL1255347, “Multiclonal outbreak of Klebsiella pneumoniae producing extended-spectrum beta-lactamase CTX-M-2 and novel variant CTX-M-59 in a neonatal intensive care unit in Brazil” (2008).

The structures appear in SMILES notation. Values after ≈ are worked out from the molar mass of the structure shown. Some results are limits rather than exact numbers.

Holding throughout (assay type): functional
Test [1] concerns Klebsiella pneumoniae. Put plainly: Antimicrobial activity against CTX-M-2 and TEM-1 producing Klebsiella pneumoniae transconjugants/transformants with PFGE pulsotype I by Etest. In short, it runs like this:
(§1)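 The recipient was E. coli XL1-Blue Rifr NAr. Plasmids moved by broth mating, with transconjugants selected on LB agar containing ampicillin, rifampin and nalidixic acid, each at 50 μg/ml. Where mating failed, alkaline-lysis plasmid extracts were electroporated and selected on ampicillin 50 μg/ml. β-lactam MICs were read by Etest, with and without clavulanic acid.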

The test system of test [2] is Klebsiella pneumoniae. Put plainly: Antimicrobial activity against CTX-M-59 and TEM-1 producing Klebsiella pneumoniae transconjugants/transformants with PFGE pulsotype C by Etest. In outline:
as §1

Test [3] relates to Klebsiella pneumoniae. The test can be described thus: Antimicrobial activity against CTX-M-59 and TEM-1 producing Klebsiella pneumoniae transconjugants/transformants with PFGE pulsotype G by Etest. In short, it runs like this:
as §1

Test [4] deals with Klebsiella pneumoniae. The test can be described thus: Antimicrobial activity against CTX-M-2 and TEM-1 producing Klebsiella pneumoniae transconjugants/transformants with PFGE pulsotype B by Etest. In outline: as §1
The test system of test [5] is Klebsiella pneumoniae. The test can be described thus: Antimicrobial activity against SHV-5 producing Klebsiella pneumoniae transconjugants/transformants with PFGE pulsotype D by Etest. In short, it runs like this: as §1
Test [6] relates to Escherichia coli. Put plainly: Antimicrobial activity against Escherichia coli str. K-12 substr. DH10B harboring plasmid CTX-M-2. Particulars: K-12 DH10B. In outline: (§2)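 blaCTX-M PCR products were cut with XbaI/BamHI and cloned into pBC-SK(−), then electroporated into E. coli DH10B. Transformants were selected on LB agar with ampicillin 50 μg/ml and chloramphenicol 30 μg/ml, and sequences were confirmed. These clones were used for β-lactam MICs, with and without clavulanic acid.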

The test system of test [7] is Klebsiella pneumoniae. Put plainly: Antimicrobial activity against CTX-M-2 producing Klebsiella pneumoniae with PFGE pulsotype F by Etest.
In test [8] the test system is Klebsiella pneumoniae. The test can be described thus: Antimicrobial activity against SHV-5 producing Klebsiella pneumoniae with PFGE pulsotype D by Etest. In short, it runs like this: (§3)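 Clinical K. pneumoniae isolates from a neonatal ICU outbreak near São Paulo were typed by XbaI PFGE using Tenover criteria. Cultures were grown in LB broth at 37°C. Etest MICs followed the manufacturer's instructions, with cefotaxime and ceftazidime each tested with and without clavulanic acid.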

Test [9] has as its system Klebsiella pneumoniae. The test can be described thus: Antimicrobial activity against CTX-M-2 producing Klebsiella pneumoniae with PFGE pulsotype A by Etest. In short, it runs like this: as §3
In test [10] the test system is Klebsiella pneumoniae. Put plainly: Antimicrobial activity against CTX-M-2 and TEM-1 producing Klebsiella pneumoniae transconjugants/transformants with PFGE pulsotype F by Etest. In outline: as §1
Test [11] concerns Escherichia coli. Put plainly: Antimicrobial activity against Escherichia coli str. K-12 substr. DH10B harboring plasmid CTX-M-59. The settings on record: K-12 DH10B. In outline:
as §2

Test [12] deals with Klebsiella pneumoniae. Put plainly: Antimicrobial activity against CTX-M-2 producing Klebsiella pneumoniae with PFGE pulsotype B by Etest. In outline: as §3
Test [13] relates to Klebsiella pneumoniae. The test can be described thus: Antimicrobial activity against CTX-M-2 producing Klebsiella pneumoniae with PFGE pulsotype H by Etest. In short, it runs like this: as §3
Test [14] has as its system Klebsiella pneumoniae. The test can be described thus: Antimicrobial activity against CTX-M-2 and TEM-1 producing Klebsiella pneumoniae transconjugants/transformants with PFGE pulsotype H by Etest. In short, it runs like this:
as §1

The test system of test [15] is Klebsiella pneumoniae. The test can be described thus: Antimicrobial activity against CTX-M-59 and TEM-1 producing Klebsiella pneumoniae transconjugants/transformants with PFGE pulsotype E by Etest. In outline:
as §1

For test [16], the system named is Klebsiella pneumoniae. The test can be described thus: Antimicrobial activity against CTX-M-59 producing Klebsiella pneumoniae with PFGE pulsotype G by Etest. In short, it runs like this:
as §3

Test [17] has as its system Klebsiella pneumoniae. Put plainly: Antimicrobial activity against CTX-M-2 and TEM-1 producing Klebsiella pneumoniae transconjugants/transformants with PFGE pulsotype A by Etest. In short, it runs like this: as §1
The subject of test [18] is Klebsiella pneumoniae. Put plainly: Antimicrobial activity against CTX-M-2 and TEM-1 producing Klebsiella pneumoniae transconjugants/transformants with PFGE pulsotype J by Etest. In outline:
as §1

For test [19], the system named is Klebsiella pneumoniae. The test can be described thus: Antimicrobial activity against CTX-M-2 producing Klebsiella pneumoniae with PFGE pulsotype J by Etest.
Test [20] concerns Klebsiella pneumoniae. Put plainly: Antimicrobial activity against CTX-M-59 producing Klebsiella pneumoniae with PFGE pulsotype E by Etest.
Test [21] concerns Klebsiella pneumoniae. Put plainly: Antimicrobial activity against CTX-M-2 producing Klebsiella pneumoniae with PFGE pulsotype I by Etest.
Test [22] relates to Klebsiella pneumoniae. The test can be described thus: Antimicrobial activity against CTX-M-59 producing Klebsiella pneumoniae with PFGE pulsotype C by Etest.

With `C[C@@H](O)[C@H]1C(=O)N2C(C(=O)O)=C(S[C@@H]3CN[C@H](C(=O)Nc4cccc(C(=O)O)c4)C3)[C@H](C)[C@H]12`, the MIC with Klebsiella pneumoniae [1] came out at 0.032 µg/mL (≈ 0.0673 µM); in the test on Klebsiella pneumoniae [2], 0.064 µg/mL (≈ 0.135 µM); in the test with Klebsiella pneumoniae [3] it was 0.125 µg/mL (≈ 0.263 µM); against Klebsiella pneumoniae [4], 0.125 µg/mL (≈ 0.263 µM); with Klebsiella pneumoniae [5], 0.012 µg/mL (≈ 0.0252 µM); with Escherichia coli [6], 0.016 µg/mL (≈ 0.0336 µM). The MIC in the test on Klebsiella pneumoniae [7] came to 1.5 µg/mL (≈ 3.15 µM); against Klebsiella pneumoniae [8], 0.094 µg/mL (≈ 0.198 µM); with Klebsiella pneumoniae [9], 1.5 µg/mL (≈ 3.15 µM); in the test on Klebsiella pneumoniae [10], 0.125 µg/mL (≈ 0.263 µM); with Escherichia coli [11], 0.016 µg/mL (≈ 0.0336 µM); in the test with Klebsiella pneumoniae [12], 1 µg/mL (≈ 2.1 µM). The minimal inhibitory concentration (MIC) worked out at 2 µg/mL (≈ 4.21 µM) against Klebsiella pneumoniae [13]; 0.094 µg/mL (≈ 0.198 µM) against Klebsiella pneumoniae [14]; 0.094 µg/mL (≈ 0.198 µM) against Klebsiella pneumoniae [15]; 1.5 µg/mL (≈ 3.15 µM) in the test on Klebsiella pneumoniae [16]; 0.125 µg/mL (≈ 0.263 µM) with Klebsiella pneumoniae [17]; 0.094 µg/mL (≈ 0.198 µM) against Klebsiella pneumoniae [18]. The MIC in the test with Klebsiella pneumoniae [19] came to 1.5 µg/mL (≈ 3.15 µM); in the test with Klebsiella pneumoniae [20], 1.5 µg/mL (≈ 3.15 µM); against Klebsiella pneumoniae [21], 1 µg/mL (≈ 2.1 µM); with Klebsiella pneumoniae [22], 1.5 µg/mL (≈ 3.15 µM).

As for `CO/N=C(\C(=O)N[C@@H]1C(=O)N2C(C(=O)[O-])=C(C[N+]3(C)CCCC3)CS[C@H]12)c1csc(N)n1`, the MIC with Klebsiella pneumoniae [4] is 256 µg/mL (≈ 533 µM); against Klebsiella pneumoniae [5], 1.5 µg/mL (≈ 3.12 µM); against Escherichia coli [6], 4 µg/mL (≈ 8.32 µM); in the test on Klebsiella pneumoniae [7], over 256 µg/mL; in the test with Klebsiella pneumoniae [8], 4 µg/mL (≈ 8.32 µM); in the test with Escherichia coli [11], 4 µg/mL (≈ 8.32 µM). The MIC against Klebsiella pneumoniae [12] is 128 µg/mL (≈ 266 µM); in the test on Klebsiella pneumoniae [13] it was over 256 µg/mL; against Klebsiella pneumoniae [16], 32 µg/mL (≈ 66.6 µM); with Klebsiella pneumoniae [19], 12 µg/mL (≈ 25 µM); against Klebsiella pneumoniae [21], 256 µg/mL (≈ 533 µM); against Klebsiella pneumoniae [22], 256 µg/mL (≈ 533 µM).

Take `C[C@H]1[C@H](NC(=O)/C(=N\OC(C)(C)C(=O)O)c2csc(N)n2)C(=O)N1S(=O)(=O)O` [AZTREONAM]: the MIC against Klebsiella pneumoniae [1] is over 256 µg/mL; in the test on Klebsiella pneumoniae [2] it was over 256 µg/mL; with Klebsiella pneumoniae [3], over 256 µg/mL; against Klebsiella pneumoniae [4], 256 µg/mL (≈ 588 µM); with Klebsiella pneumoniae [5], over 256 µg/mL; in the test with Escherichia coli [6], 12 µg/mL (≈ 27.6 µM). In addition, the MIC in the test on Klebsiella pneumoniae [7] was 256 µg/mL (≈ 588 µM); in the test with Klebsiella pneumoniae [8], 256 µg/mL (≈ 588 µM); in the test on Klebsiella pneumoniae [9] it was 24 µg/mL (≈ 55.1 µM); against Klebsiella pneumoniae [10], over 256 µg/mL; in the test with Escherichia coli [11], 12 µg/mL (≈ 27.6 µM); in the test on Klebsiella pneumoniae [12], 48 µg/mL (≈ 110 µM). Besides, the MIC is 48 µg/mL (≈ 110 µM) with Klebsiella pneumoniae [13]; over 256 µg/mL against Klebsiella pneumoniae [14]; 48 µg/mL (≈ 110 µM) against Klebsiella pneumoniae [15]; 64 µg/mL (≈ 147 µM) in the test on Klebsiella pneumoniae [16]; over 256 µg/mL against Klebsiella pneumoniae [17]; over 256 µg/mL against Klebsiella pneumoniae [18]. Besides, the MIC in the test with Klebsiella pneumoniae [19] was found to be 128 µg/mL (≈ 294 µM); in the test on Klebsiella pneumoniae [20], 32 µg/mL (≈ 73.5 µM); in the test on Klebsiella pneumoniae [21], 24 µg/mL (≈ 55.1 µM); against Klebsiella pneumoniae [22] it was 32 µg/mL (≈ 73.5 µM).
